MEKK3 PB1 HTS: modulators of MEKK3-MEK5 PB1 binding, primary screen, biochemical, wildtype MEKK3, multiplex bead flow cytometry, Alexa488-MEK5 | Mitogen-activated protein kinase kinase kinase 3 (Homo sapiens), Q99759 | bead-based flow cytometry, Alexa488-MEK5 binding to MEKK3; actives lie on both sides; 0 = blocked by unlabeled MEK5, 100 = vehicle | binding response (% of control), % at 10 µM | 1.4% of 290,000 active;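 active = binding response more than 3 SD above or below the average of its plate-row segment, actives on both sides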;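 note: Alexa488 bead fluorescence after subtracting the streptavidin-only scavenger bead signal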
MEKK2wt PB1 HTS: modulators of MEK5 binding to wildtype MEKK2, primary screen, biochemical, multiplex bead flow cytometry, Alexa488-MEK5; binding response (% of control), % at 10 µM; AID 1531, 2009; 1.1% of 290,000 active; Alexa488-MEK5 binding to MEKK2 WT; actives lie on both sides; Mitogen-activated protein kinase kinase kinase 2 (Homo sapiens), Q9Y2U5; in the data active = binding response below about 67% or above about 130%
MEKK2 mut-MEK5: MEK5 binding signal on mutant MEKK2 PB1, primary screen, biochemical, multiplex bead flow cytometry, Alexa488-MEK5. Alexa488-MEK5 binding to MEKK2 mutant. 0.35% of 290,000 active. percent response, % at 10 µM. AID 1530, 2009; in the data active = percent response above about 24%, passing the limit was not always enough
UBC13 polyUb: UBC13 polyubiquitin chain formation inhibitors, primary screen, biochemical, TR-FRET, uHTS; inhibition, % at 20 µM; Ubiquitin-conjugating enzyme E2 N (Homo sapiens), P61088; 0.47% of 330,000 active; in the data active = inhibition above about 45%, passing the limit was not always enough
Target sequence (P61088 whole entry, looked up): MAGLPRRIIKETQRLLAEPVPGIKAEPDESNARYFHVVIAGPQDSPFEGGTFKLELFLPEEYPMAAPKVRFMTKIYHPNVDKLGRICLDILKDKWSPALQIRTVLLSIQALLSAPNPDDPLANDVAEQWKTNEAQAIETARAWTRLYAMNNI
Apaf-1 inh: inhibitors of human Apaf-1 apoptosome, primary screen, biochemical, DEVD-Rh110 fluorescence, uHTS. Apoptotic protease-activating factor 1 (Homo sapiens), O14727. reconstituted apoptosome caspase-3 activity. inhibition, % at 20 µM. 0.71% of 330,000 active; active = inhibition of at least 40% at 20 µM
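detection = Rh110 fluorescence intensity | test system = biochemical Apaf-1 apoptosome reconstitution | also added = cytochrome c and DEVD-Rh110 substrate | schedule = 30 min plus 50 min, RT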
MEKK2wt confirm: modulators of MEK5 binding to wildtype MEKK2, confirmation, biochemical, single concentration, multiplex bead flow cytometry; shares compounds with MEKK3 PB1 HTS; Alexa488-MEK5 binding to MEKK2 WT; actives lie on both sides; 2.4% of 5,900 active; binding response (% of control), % at 10 µM; in the data active = binding response below about 16% or above about 210%; inactive = in between
MEKK2mut-MEK5: mutant MEKK2 PB1-MEK5 binding signal retest – biochemical, single concentration, multiplex bead flow cytometry, confirmation; shares compounds with MEKK3 PB1 HTS; Alexa488-MEK5 binding to MEKK2 mutant; percent response, % at 10 µM; 2% of 5,900 active; in the data active = percent response mostly above about 71%, no sharp cut-off; inactive = mostly below about 38%;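 note: higher means compound restores mutant binding toward wildtype level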
MEKK3-MEK5 inh: MEKK3 wild-type PB1 binding to MEK5, inhibitors, confirmation, biochemical, bead multiplex flow cytometry, single concentration, wildtype | shares compounds with MEKK3 PB1 HTS | 1.8% of 5,900 active | Alexa488-MEK5 binding to MEKK3; hits give low values | AID 1894, 2009 | binding response (% of control), % at 10 µM;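 active = binding response below 72% of control, or above a set upper limit, though filed actives all read lower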;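 note: lower values mean stronger disruption of MEK5 binding to MEKK3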
Numbers stand for hits; [ ] = remark or other dose. Hits are enriched below; roughly 2.9% of the tested compounds scored in any of these assays.

Clc1ccccc1OCc1nn[nH]n1 was read as MEKK3 PB1 HTS 131, MEKK2wt PB1 HTS inactive, MEKK2 mut-MEK5 inactive, UBC13 polyUb inactive, Apaf-1 inh inactive, MEKK2wt confirm inactive, MEKK2mut-MEK5 inactive and MEKK3-MEK5 inh inactive.
`O=C(O)c1cccc2c1C(=O)c1ccc(-c3ccc(Cl)c(C(F)(F)F)c3)cc1S2(=O)=O` gave UBC13 polyUb inactive and Apaf-1 inh inactive.
`C=Cn1cc[n+](CC(=O)C(C)(C)C)c1` gave MEKK3 PB1 HTS 137.0, MEKK2wt PB1 HTS inactive, MEKK2 mut-MEK5 inactive, UBC13 polyUb inactive, Apaf-1 inh inactive, MEKK2wt confirm inactive, MEKK2mut-MEK5 inactive and MEKK3-MEK5 inh inactive.
`CCN(CC)c1ccc(CN(C(=O)c2cccs2)C2CCS(=O)(=O)C2)cc1` (centres undefined) gave MEKK3 PB1 HTS inactive, MEKK2wt PB1 HTS inactive, MEKK2 mut-MEK5 inactive, UBC13 polyUb inactive and Apaf-1 inh inactive.
COc1ccc(C(CNC(=O)c2oc3ccc(Br)cc3c2C)N2CCCCC2)cc1 (centres undefined) was read as MEKK3 PB1 HTS inactive, MEKK2wt PB1 HTS 153, MEKK2 mut-MEK5 inactive, UBC13 polyUb inactive, Apaf-1 inh inactive, MEKK2wt confirm inactive, MEKK2mut-MEK5 inactive and MEKK3-MEK5 inh inactive.
For Cc1ccc(OCC(O)CN2C(=O)NC(C)(C)C2=O)cc1 (centres undefined) the results were MEKK3 PB1 HTS 73[inhibitor], MEKK2wt PB1 HTS inactive, MEKK2 mut-MEK5 inactive, UBC13 polyUb inactive, Apaf-1 inh inactive, MEKK2wt confirm inactive, MEKK2mut-MEK5 inactive and MEKK3-MEK5 inh inactive.
Oc1ccccc1C=NCCN=Cc1ccccc1O was read as MEKK3 PB1 HTS inactive, MEKK2wt PB1 HTS inactive, MEKK2 mut-MEK5 inactive, UBC13 polyUb inactive and Apaf-1 inh inactive.
For O=C(CSc1nccc(=O)[nH]1)c1cc2ccccc2o1 the results were MEKK3 PB1 HTS inactive, MEKK2wt PB1 HTS inactive, MEKK2 mut-MEK5 inactive, UBC13 polyUb inactive and Apaf-1 inh inactive.
Screening COc1cccc(C(=O)OC(C)C(=O)NCC2CCCCC2)c1 (centres undefined) returned UBC13 polyUb inactive and Apaf-1 inh inactive.
`Nc1nc(O)c(N=Nc2ccc(S(N)(=O)=O)cc2)c(=O)[nH]1` gave MEKK3 PB1 HTS inactive, MEKK2wt PB1 HTS inactive, MEKK2 mut-MEK5 inactive, UBC13 polyUb inactive and Apaf-1 inh inactive.
For COc1ccc(C(=S)N2CCN(c3ccccc3C)CC2)cc1 the results were MEKK3 PB1 HTS inactive, MEKK2wt PB1 HTS inactive, MEKK2 mut-MEK5 inactive, UBC13 polyUb inactive and Apaf-1 inh inactive.
Screening S=C(Nc1ccc2nsnc2c1)N1CCCCC1 returned MEKK3 PB1 HTS inactive, MEKK2wt PB1 HTS inactive and MEKK2 mut-MEK5 inactive.
`Cc1ccccc1NC(=O)/C(C#N)=C/c1ccc(-c2ccc(Cl)c(C(=O)O)c2)o1` gave MEKK3 PB1 HTS inactive, MEKK2wt PB1 HTS inactive, MEKK2 mut-MEK5 inactive, UBC13 polyUb inactive and Apaf-1 inh inactive.
COc1cc(/C=C2\CCC(C3CCCC3)C2=O)ccc1OC(C)C (centres undefined) was read as MEKK3 PB1 HTS inactive, MEKK2wt PB1 HTS inactive, MEKK2 mut-MEK5 inactive, UBC13 polyUb inactive and Apaf-1 inh inactive.
O=C(COC(=O)Cc1ccccc1[N+](=O)[O-])NCc1ccc(Cl)cc1 was read as MEKK3 PB1 HTS 143, MEKK2wt PB1 HTS inactive, MEKK2 mut-MEK5 inactive, UBC13 polyUb inactive, Apaf-1 inh inactive, MEKK2wt confirm inactive, MEKK2mut-MEK5 inactive and MEKK3-MEK5 inh inactive.
CCn1cc(CN2CCCC(C(=O)Nc3cccc(-c4cc5ccccc5[nH]4)c3)C2)c(C)n1 (centres undefined) was read as MEKK3 PB1 HTS inactive, MEKK2wt PB1 HTS 154.0, MEKK2 mut-MEK5 inactive, UBC13 polyUb inactive, Apaf-1 inh inactive, MEKK2wt confirm inactive, MEKK2mut-MEK5 inactive and MEKK3-MEK5 inh inactive.
`COc1ccc(C(=O)SC2=NCCS2)cc1` gave MEKK3 PB1 HTS -2.0[inhibitor], MEKK2wt PB1 HTS -11[inhibitor], MEKK2 mut-MEK5 inactive, UBC13 polyUb inactive, Apaf-1 inh inactive, MEKK2wt confirm inactive, MEKK2mut-MEK5 inactive and MEKK3-MEK5 inh inactive.
COCCn1nnnc1C(c1ccc(OC)cc1)N1CCN(c2ccccc2F)CC1 (centres undefined) was read as MEKK3 PB1 HTS 122.0, MEKK2wt PB1 HTS inactive, MEKK2 mut-MEK5 inactive, UBC13 polyUb inactive, Apaf-1 inh inactive, MEKK2wt confirm inactive, MEKK2mut-MEK5 inactive and MEKK3-MEK5 inh inactive.
`COc1ccc(C(CCNC(C)c2ccccc2)C(C)C)cc1` (centres undefined) gave MEKK3 PB1 HTS inactive, MEKK2wt PB1 HTS inactive, MEKK2 mut-MEK5 inactive, UBC13 polyUb inactive and Apaf-1 inh inactive.
Screening COCCN(C(=O)COC(=O)CCOc1ccccc1C)c1c(N)n(Cc2ccccc2)c(=O)[nH]c1=O returned UBC13 polyUb inactive and Apaf-1 inh inactive.
For C=CCNC(=O)CSc1nc2cc(C(=O)OCC)ccc2n1CC the results were MEKK3 PB1 HTS inactive, MEKK2wt PB1 HTS inactive, MEKK2 mut-MEK5 inactive, UBC13 polyUb inactive and Apaf-1 inh inactive.
Screening COc1ccc(C(=O)Nc2cccc(-c3cc4ccccc4oc3=O)c2)cc1[N+](=O)[O-] returned MEKK3 PB1 HTS inactive, MEKK2wt PB1 HTS inactive and MEKK2 mut-MEK5 inactive.
Screening COC(=O)C1=C(C)NC(C)=C(C(=O)OC)C1C(=O)OCC(=O)N1CCCCC1C (centres undefined) returned UBC13 polyUb inactive and Apaf-1 inh inactive.
Cc1ccc(CNC(=O)c2cc3c(s2)CS(=O)(=O)C3)cc1 was read as MEKK3 PB1 HTS 2.0[inhibitor], MEKK2wt PB1 HTS 0.0[inhibitor], MEKK2 mut-MEK5 inactive, UBC13 polyUb inactive and Apaf-1 inh inactive.

Screening data: PubChem, several laboratories
